The list is not random: actives were taken first. Their share in the collection is about 1.4%.
Vif inh: blocks HIV Vif function. HEK293T cells, Vif self-association by quenched fluorescence, imaging, 24 h. inhibition, % at 7.49 µM. hit rate 0.35% among 340,000; in the data active means inhibition above about 50%, passing the limit was not always enough
Myeloid diff 2: myeloid differentiation induction; ER-HoxA9 myeloid progenitors, lysozyme-GFP differentiation, flow cytometry; hit rate 1% among 360,000; calls only at 10 µM;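 active means normalized GFP-positive differentiation at or above the plate's own cutoff, the solvent-only control mean plus 3 SD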;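 further: cells exposed to compound for four days before flow analysis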
T cell HTS: T cell immune modulators affecting CD8 T cell-vesicle binding; 2C CD8+ T cell-vesicle binding, flow cytometry; stronger effect = lower value; response (vesicle binding), % at 7 µM; hit rate 0.068% among 330,000;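 active means response, share of CD8 T cells binding vesicles, and their 90th percentile fluorescence all below set limits, cut at about 80% in these data, passing the limit was not always enough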;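 further: values below 100% mean blocked vesicle binding to the CD8+ T cells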
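System: murine 2C transgenic CD8+ T lymphocytes; also added: QL9-loaded Drosophila micro-vesicles; times: binding 1.5 h at 37 °C; measured by: flow cytometry, PE anti-B7-1 (FL2) versus Alexa647 anti-CD8 (FL8), PFA-fixed; control set: Peptide-free naked vesicles (low) and QL9 vesicles with 0.7% DMSO vehicle (high)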
CASP6 VEID inh: inhibitors of human caspase-6 | purified caspase-6, Z-VEID-R110 cleavage fluorescence | inhibition, % at 12.5 µM | hit rate 0.53% among 350,000 | AID 686996;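 active means mean inhibition across replicates at least about 35%, with every replicate also reaching that limit, limit read from the data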;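 further: 0% = median of neutral control wells and 100% = no fluorescence left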
Target sequence (P55212 24-179 limits assumed): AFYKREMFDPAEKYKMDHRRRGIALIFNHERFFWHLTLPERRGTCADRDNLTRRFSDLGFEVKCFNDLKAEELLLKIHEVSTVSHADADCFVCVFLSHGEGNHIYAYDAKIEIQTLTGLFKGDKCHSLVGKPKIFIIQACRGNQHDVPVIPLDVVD
Target sequence (P55212 194-293 limits assumed): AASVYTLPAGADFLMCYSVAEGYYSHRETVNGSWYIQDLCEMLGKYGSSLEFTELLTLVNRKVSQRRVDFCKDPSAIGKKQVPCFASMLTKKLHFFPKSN
* = called active by the depositor.

For COc1cc(CCNC2=CC(=O)c3ncccc3C2=O)ccc1O the results were Vif inh 11 and CASP6 VEID inh 91*.
CN(C)C(=O)C[C@@H]1CC[C@@H](NC(=O)c2ccc(F)cc2)[C@H](CO)O1 was read as CASP6 VEID inh 2.
`O=S(=O)(c1ccc(Cl)cc1)c1snnc1-c1ccccc1` gave Vif inh 94* and T cell HTS 324.
For Cn1cccc1-c1cc(C(=O)N/N=C/c2ccc(F)cc2)[nH]n1 the results were Vif inh -20, Myeloid diff 2 inactive, T cell HTS 220 and CASP6 VEID inh 1.
COc1ccc(NC(=O)N(C)C[C@@H]2OCc3ccccc3-c3c(n(C)c4ccccc34)C(=O)N([C@H](C)CO)C[C@@H]2C)cc1 was read as CASP6 VEID inh 0.
For COc1ccc(NC(=O)CSc2nnc(C3CCCCC3)o2)c(OC)c1 the results were Myeloid diff 2 active and T cell HTS 265.
`N#CC(C#N)=Cc1cccn1-c1ccc(C(=O)O)cc1` gave Vif inh -5, Myeloid diff 2 inactive, T cell HTS 181 and CASP6 VEID inh 71*.
For S=C(Nc1ccccc1)N1CCN(C2CCCCC2)CC1 the results were Vif inh 0, Myeloid diff 2 active and T cell HTS 216.
Screening CSc1ccc(CN(C)C(=O)c2cc3ccccc3o2)cc1 returned Vif inh 19, Myeloid diff 2 inactive, T cell HTS 407 and CASP6 VEID inh -2.
Screening CCOC(=O)c1cc([N+](=O)[O-])sc1NC(=O)c1ccc(S(=O)(=O)N2CC3(C)CC2CC(C)(C)C3)cc1 (configuration not stated) returned Myeloid diff 2 active, T cell HTS 193 and CASP6 VEID inh -4.
Screening O=C/C(=C\Nc1ccccn1)c1nc2cc(Cl)ccc2o1 returned Vif inh 61*, Myeloid diff 2 active, T cell HTS 252 and CASP6 VEID inh -2.
For NS(=O)(=O)c1ccc(N/N=C/c2ccc(O)c(O)c2O)c([N+](=O)[O-])c1 the results were Vif inh 1, Myeloid diff 2 inactive and CASP6 VEID inh 68*.
Cc1noc(C)c1NC(=O)N(C)C[C@H]1Oc2ccc(NC(=O)Cc3cn(C)c4ccccc34)cc2C(=O)N([C@H](C)CO)C[C@@H]1C was read as CASP6 VEID inh -1.
Cc1cccc(-n2c(SCC(=O)Nc3ncc(Cl)cc3Cl)nc3ccccc32)c1 was read as Vif inh -2, Myeloid diff 2 active, T cell HTS 196 and CASP6 VEID inh 0.
For COc1cccc(N=C2SC(C(=O)Nc3ccccc3F)CC(=O)N2C)c1 (configuration not stated) the results were Vif inh 3, Myeloid diff 2 inactive and T cell HTS 433.
Cc1cn([C@H]2C[C@H](O)[C@@H](/C=C/C(=O)NCc3ccc(N(C)C)cc3)O2)c(=O)[nH]c1=O was read as Vif inh -5, Myeloid diff 2 inactive and CASP6 VEID inh 2.
`COc1ccccc1C(=O)OCC(=O)NC1CCCC1` gave Vif inh 3, Myeloid diff 2 active, T cell HTS 202 and CASP6 VEID inh -6.
Screening CC(C)NC(=O)Nc1ccc2c(c1)CC(=O)N([C@@H](C)CO)C[C@@H](C)[C@H](CN(C)C(=O)NC1CCCCC1)O2 returned CASP6 VEID inh 1.
Screening Cc1ccc(C)c2nc3sc(C(=O)N4CCOCC4)c(N)c3cc12 returned Vif inh 4, Myeloid diff 2 inactive, T cell HTS 236 and CASP6 VEID inh 5.
For COc1ccccc1Oc1ccc(NC(=O)c2ccc(Cl)cc2)cc1 the results were Vif inh -15, Myeloid diff 2 inactive, T cell HTS 83 and CASP6 VEID inh -1.
CO[C@@H]1CN(C)C(=O)c2ccc(NS(=O)(=O)c3ccccc3F)cc2OC[C@@H](C)NC[C@@H]1C was read as CASP6 VEID inh 1.
COc1ccc2c3c([nH]c2c1)[C@@H](CO)N(C(=O)c1ccc(F)cc1)CC31CN(C(=O)CC2CC2)C1 was read as CASP6 VEID inh 2.
Screening Nc1ccc(-c2cnc(-c3ccc(N)cc3)nc2)cc1 returned Vif inh 77*, Myeloid diff 2 inactive and T cell HTS 585.
COc1cccc(CNC(=O)C[C@H]2C=C[C@@H](NC(C)=O)[C@H](CO)O2)c1 was read as CASP6 VEID inh 1.
`CC(C)(C)n1nnnc1CN(Cc1cccnc1)Cc1ccccc1Cl` gave Vif inh 26, Myeloid diff 2 active and T cell HTS 285.
`CCOC(=O)N1CCN(c2ccc(C(=O)CC)cc2F)CC1` gave Vif inh -2, Myeloid diff 2 inactive and T cell HTS 412.
For CO[C@H]1CN(C)C(=O)c2cc(NC(=O)NC3CCCCC3)ccc2OC[C@H](C)N(CC2CC2)C[C@@H]1C the results were CASP6 VEID inh -1.
Cc1ccc(OCC(=O)N/N=C\c2ccc(C)o2)c([N+](=O)[O-])c1 was read as Vif inh -24, Myeloid diff 2 active and CASP6 VEID inh 1.
For Cc1[nH]c2ccccc2c1/C=N/Nc1ccc([N+](=O)[O-])cc1S(=O)(=O)Nc1ccc(Cl)cc1 the results were Vif inh 0, Myeloid diff 2 active and T cell HTS 222.
O=C(C[C@@H]1C[C@@H]2c3cc(NC(=O)C4CCOCC4)ccc3O[C@@H]2[C@@H](CO)O1)NCC1CC1 was read as CASP6 VEID inh -1.
C[C@@H](NC(=O)C[C@@H]1CC[C@H]2[C@@H](COC[C@H](O)CN2C(=O)Nc2cc(Cl)cc(Cl)c2)O1)c1ccccc1 was read as CASP6 VEID inh -1.
Screening COc1cc2c(cc1OC)-c1cc(Nc3ccc(C(=O)O)cc3)nc(=O)n1CC2 returned Vif inh -1, Myeloid diff 2 inactive, T cell HTS 419 and CASP6 VEID inh 41*.
Cc1ccc(C)c(S(=O)(=O)Nc2ccc3oc(C)c(C(=O)O)c3c2)c1 was read as Vif inh 13, Myeloid diff 2 inactive, T cell HTS 390 and CASP6 VEID inh 69*.
For CC1(Cc2cc(Cl)ccc2C(F)(F)F)C(=O)Nc2ccc(S(=O)(=O)NC3CCCCC3)cc21 (configuration not stated) the results were Vif inh 70*, Myeloid diff 2 inactive and CASP6 VEID inh 1.
Screening CCc1ccc(/C=C2/SC(=S)N(CCC(=O)Nc3ccc(C(=O)O)cc3)C2=O)cc1 returned Vif inh 3, Myeloid diff 2 inactive, T cell HTS 289 and CASP6 VEID inh 6.
Screening O=C(O)C(O)Cc1c[nH]c2ccccc12 (configuration not stated) returned Vif inh -3, Myeloid diff 2 inactive, T cell HTS 138 and CASP6 VEID inh -3.
`O=C(O)C1C=Cc2ccccc2N1C(=O)c1ccccc1` (configuration not stated) (tested in a mixture with another compound) gave Vif inh -3, Myeloid diff 2 inconclusive and CASP6 VEID inh 39*.
For O=C(NNc1c(F)c(F)cc(F)c1F)c1cc2ccccc2oc1=O the results were Vif inh 12, Myeloid diff 2 inactive, T cell HTS 0.0* and CASP6 VEID inh 8.

Assay outcomes deposited in PubChem BioAssay by several laboratories.
